Experimental data published in ChEMBL document CHEMBL2010793, “Synthesis of novel 7-oxo and 7-hydroxy trifluoroallocolchicinoids with cytotoxic effect” (Bioorg Med Chem, 2012).

Key:
[1] = organism: Ovis aries; experiment: Inhibition of sheep brain tubulin polymerization at 6.7 x 10^-5 M after 15 mins by turbidimetry analysis
Method in brief: (§1)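 Microtubule protein from sheep brain, purified by two assembly/disassembly cycles (37 °C/0 °C) in 100 mM MES pH 6.6, 1 mM EGTA, 0.5 mM MgCl2. Compound with microtubule solution held 10 min at 37 °C then 5 min at 0 °C; polymerization followed by turbidity at 350 nm. Screened at 6.7 10^-5 M in triplicate, deoxypodophyllotoxin reference.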

[2] = tested on: KB; experiment: Cytotoxicity against human KB cells assessed as inhibition of cell proliferation at 10^-6 M after 72 hrs by MTS assay; assay type: functional; conditions: read-out: GI
Method in brief: (§2)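 KB cells seeded at 650 cells/well in 200 µl medium, dosed 24 h later with compounds from DMSO (1% DMSO final; controls DMSO only). After 72 h, MTS added for 3 h at 37 °C, A490 read; inhibition from treated/control OD ratio. Single-concentration tests in triplicate with docetaxel 2.5 10^-10 M reference; IC50 runs in separate duplicate.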

[3] = tested on: KB; experiment: Cytotoxicity against human KB cells assessed as inhibition of cell proliferation at 10^-5 M after 72 hrs by MTS assay; assay type: functional; conditions: read-out: GI; method in brief: as §2
[4] = Inhibition of sheep brain tubulin polymerization after 15 mins by turbidimetry analysis; parameters: species or system Ovis aries; method in brief: as §1
[5] = Inhibition of tubulin polymerization
Method in brief: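 Sheep brain microtubule protein was purified by two assembly/disassembly cycles (37 °C/0 °C) in 100 mM MES pH 6.6, 1 mM EGTA, 0.5 mM MgCl2. Samples were incubated 10 min at 37 °C, then 5 min at 0 °C, and polymerization was read by turbidimetry at 350 nm. Compounds were tested at 6.7 10^-5 M in triplicate, with deoxypodophyllotoxin as reference.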

[6] = tested on: KB; experiment: Cytotoxicity against human KB cells; assay type: functional, cell-based
Method in brief: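 KB cells seeded at 650 cells/well and dosed 24 h later with compounds in DMSO (1% final). Screened at 10^-5 and 10^-6 M in triplicate, with docetaxel 2.5 10^-10 M as reference. After 72 h, MTS was added for 3 h at 37 °C and A490 was read. Inhibition was derived from treated/control OD. IC50 was run in separate duplicate when inhibition exceeded 80% at 10^-5 M.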

[7] = tested on: KB; experiment: Cytotoxicity against human KB cells assessed as inhibition of cell proliferation after 72 hrs by MTS assay; assay type: functional, cell-based; method in brief: as §2

Row | inhibition [1] | IC50 [4] | Compound | inhibition of growth at 1 µM [2] | inhibition of growth at 10 µM [3] | IC50 [5] | IC50 [6] | IC50 [7]
1 | 23% | – | COc1cc2c(cc1OC)[C@H](O)C[C@@H](NC(=O)C(F)(F)F)c1ccccc1-2 (racemic) | 0% | 9% | – | – | –
2 | 89% | 13 µM | COc1cc2c(c(OC)c1OC)-c1ccccc1C(NC(=O)C(F)(F)F)CC2O (mixture of isomers) | 0% | 8% | – | – | –
3 | – | – | COc1ccc2c(c1)[C@@H](NC(C)=O)CCc1cc(OC)c(OC)c(OC)c1-2 | – | – | 0.7 µM | 0.019 µM | –
4 | 13% | – | COc1cc2c(cc1OC)C(O)CC(NC(=O)C(F)(F)F)c1cc(O)ccc1-2 (mixture of isomers) | 0% | 2% | – | – | –
5 | 12% | – | COc1cc2c(cc1OC)-c1ccccc1C(NC(=O)C(F)(F)F)CC2=O (stereo unspecified) | 0% | 92% | – | – | –
6 | 89% | 12 µM | COc1ccc2c(c1)C(NC(=O)C(F)(F)F)CC(=O)c1cc(OC)c(OC)c(OC)c1-2 (racemic) | 98% | 96% | – | – | 0.045 µM
7 | 33% | – | COc1ccc(-c2ccc(OC)c3c2C(NC(=O)C(F)(F)F)CC3=O)c(OC)c1OC (stereo unspecified) | 0% | 97% | – | – | 1.25 µM
8 | 18% | – | COc1ccc2c(c1)C(NC(=O)C(F)(F)F)CC(O)c1cc(OC)c(OC)c(OC)c1-2 (stereo unspecified) | 0% | 94% | – | – | 1.59 µM
9 | 62% | 37 µM | COc1cc2c(c(OC)c1OC)-c1ccc(O)cc1C(NC(=O)C(F)(F)F)CC2=O (stereo unspecified) | 37% | 96% | – | – | 0.33 µM
10 | 29% | – | COc1cc2c(c(OC)c1OC)-c1ccc(O)cc1C(NC(=O)C(F)(F)F)CC2O (mixture of isomers) | 0% | 60% | – | – | –
11 | 48% | 80 µM | COc1cc2c(c(OC)c1OC)-c1ccccc1C(NC(=O)C(F)(F)F)CC2=O (stereo unspecified) | 18% | 91% | – | – | 2.95 µM
12 | 2% | – | COc1ccc2c(c1)C(NC(=O)C(F)(F)F)CC(O)c1cc(OC)c(OC)cc1-2 (mixture of isomers) | 0% | 9% | – | – | –
13 | 63% | 60 µM | COc1ccc2c(c1)C(NC(=O)C(F)(F)F)CC(=O)c1cc(OC)c(OC)cc1-2 (stereo unspecified) | 0% | 38% | – | – | –
14 | 24% | – | COc1cc2c(cc1OC)-c1ccc(O)cc1C(NC(=O)C(F)(F)F)CC2=O (stereo unspecified) | 0% | 40% | – | – | –

Row | Compound | inhibition [1] | IC50 [4] | inhibition of growth at 1 µM [2] | inhibition of growth at 10 µM [3] | IC50 [5] | IC50 [6] | IC50 [7]
15 | COc1cc([C@@H]2c3cc4c(cc3C[C@H]3COC(=O)[C@@H]32)OCO4)cc(OC)c1OC [DESOXYPODOPHYLLOTOXIN] | 100% | 3.2 µM | 100% | 100% | – | – | 0.003 µM
